Values belong to the compound of their own block, whether it stands above or below them. The source made the active and inactive calls. No cut-off for these calls is given here.
Assays:
PC-3 = assay: Antiproliferative activity against AR-negative human PC3 cells assessed as reduction in cell viability after 5 days by CCK8 assay; assay type: functional, cell-based; settings: PC-3, 120 h
Procedure, shortened: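 Cells seeded at 3 × 10^3 per well for 24 h, then dosed in 10-point, 3-fold serial dilution from 10 µM. CCK-8 added after 5 days, 4 h at 37 °C, absorbance at 450 nm. IC50 averaged from three separate determinations (at least two independent runs, duplicate wells). PC-3 grown in DMEM/F12 (1:1), LO2 in RPMI 1640, both with 10% FBS.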

[1] = biological target: T1, Protein cereblon/Cyclin-dependent kinase 2/Cyclin-dependent kinase 9 (Homo sapiens, UniProt P24941+P50750+Q96SW2); assay: Protac activity at CRBN/CDK2/CDK9 in AR-negative human PC3 cells assessed as induction of CDK2 protein degradation at 5 uM after 12 hrs by Western blot analysis; assay type: cell-based; settings: PC-3
Procedure, shortened: (§1)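 PC-3 cells (5 × 10^5 per well) treated 12 h at single concentrations (50 nM, 500 nM, 1, 5 or 30 µM). RIPA lysates (50 µg) run on 10% SDS-PAGE and immunoblotted for CDK2, CDK5, CDK9 with β-tubulin loading control, then detected by chemiluminescence. Band intensities quantified densitometrically.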

[2] = biological target: T2, Protein cereblon/Cyclin-dependent kinase 2 (Homo sapiens) (UniProt P24941+Q96SW2); assay: Protac activity at CRBN/CDK2 in AR-negative human PC3 cells assessed as induction of CDK2 protein degradation at 1 uM after 12 hrs by Western blot analysis; assay type: cell-based; settings: PC-3; procedure, shortened: as §1
[3] = biological target: Protein cereblon/Cyclin-dependent kinase 5 (Homo sapiens) (UniProt Q00535+Q96SW2); assay: Protac activity at CRBN/CDK5 in AR-negative human PC3 cells assessed as induction of CDK5 protein degradation at 1 uM after 12 hrs by Western blot analysis; assay type: cell-based; settings: PC-3; procedure, shortened: as §1
[4] = biological target: T3, Protein cereblon/Cyclin-dependent kinase 9 (Homo sapiens) (UniProt P50750+Q96SW2); assay: Protac activity at CRBN/CDK9 in AR-negative human PC3 cells assessed as induction of CDK9 protein degradation at 1 uM after 12 hrs by Western blot analysis; assay type: cell-based; settings: PC-3
Procedure, shortened: (§2)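 PC-3 cells (DMEM/F12 1:1, 10% FBS, 1% pen/strep, 37 °C, 5% CO2) plated at 5 × 10^5 per well, exposed to compound for 12 h. RIPA lysates with protease inhibitors; 50 µg total protein run on 10% SDS-PAGE, transferred to PVDF, blocked in 5% milk/TBS-T. Probed with anti-CDK9 (1/1000), β-tubulin loading control, HRP secondary, chemiluminescence; bands scored as degradation detected or not.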

[5] = biological target: T1, Protein cereblon/Cyclin-dependent kinase 2/Cyclin-dependent kinase 9; assay: Protac activity at CRBN/CDK2/CDK9 in AR-negative human PC3 cells assessed as induction of CDK9 protein degradation at 5 uM after 12 hrs by Western blot analysis; assay type: cell-based; settings: PC-3; procedure, shortened: as §1
[6] = biological target: T1, Protein cereblon/Cyclin-dependent kinase 2/Cyclin-dependent kinase 9; assay: Protac activity at CRBN/CDK2/CDK9 in AR-negative human PC3 cells assessed as induction of CDK9 protein degradation at 30 uM after 12 hrs by Western blot analysis; assay type: cell-based; settings: PC-3; procedure, shortened: as §1
[7] = biological target: T2, Protein cereblon/Cyclin-dependent kinase 2 (Homo sapiens); assay: Protac activity at CRBN/CDK2 in AR-negative human PC3 cells assessed as induction of CDK2 protein degradation at 50 nM after 12 hrs by Western blot analysis; assay type: cell-based; settings: PC-3; procedure, shortened: as §1
[8] = biological target: T1, Protein cereblon/Cyclin-dependent kinase 2/Cyclin-dependent kinase 9; assay: Protac activity at CRBN/CDK2/CDK9 in AR-negative human PC3 cells assessed as induction of CDK2 protein degradation at 1 uM after 12 hrs by Western blot analysis; assay type: cell-based; settings: PC-3; procedure, shortened: as §1
[9] = biological target: T3, Protein cereblon/Cyclin-dependent kinase 9 (Homo sapiens); assay: Protac activity at CRBN/CDK9 in AR-negative human PC3 cells assessed as induction of CDK9 protein degradation at 50 nM after 12 hrs by Western blot analysis; assay type: cell-based; settings: PC-3; procedure, shortened: as §2
[10] = biological target: T1, Protein cereblon/Cyclin-dependent kinase 2/Cyclin-dependent kinase 9; assay: Protac activity at CRBN/CDK2/CDK9 in AR-negative human PC3 cells assessed as induction of CDK9 protein degradation at 1 uM after 12 hrs by Western blot analysis; assay type: cell-based; settings: PC-3; procedure, shortened: as §1
[11] = biological target: T3, Protein cereblon/Cyclin-dependent kinase 9 (Homo sapiens); assay: Protac activity at CRBN/CDK9 in AR-negative human PC3 cells assessed as induction of CDK9 protein degradation at 30 uM after 12 hrs by Western blot analysis; assay type: cell-based; settings: PC-3; procedure, shortened: as §2
[12] = biological target: T1, Protein cereblon/Cyclin-dependent kinase 2/Cyclin-dependent kinase 9; assay: Protac activity at CRBN/CDK2/CDK9 in AR-negative human PC3 cells assessed as induction of CDK2 protein degradation after 24 hrs by Western blot analysis; assay type: cell-based; settings: PC-3
Procedure, shortened: (§3)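 PC-3 cells exposed to a degrader concentration series, then immunoblotted for CDK2 and CDK9 versus β-tubulin. The figure legend gives 24 h exposure. DC50 taken as mean of 2 determinations from densitometry.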

[13] = biological target: T1, Protein cereblon/Cyclin-dependent kinase 2/Cyclin-dependent kinase 9; assay: Protac activity at CRBN/CDK2/CDK9 in AR-negative human PC3 cells assessed as induction of CDK9 protein degradation after 24 hrs by Western blot analysis; assay type: cell-based; settings: PC-3; procedure, shortened: as §3
[14] = biological target: T1, Protein cereblon/Cyclin-dependent kinase 2/Cyclin-dependent kinase 9; assay: Protac activity at CRBN/CDK2/CDK9 in AR-negative human PC3 cells assessed as CDK2 degradation at 10^-1 to 10^3 nM after 12 hrs by Western blot analysis; assay type: cell-based; settings: PC-3
[15] = biological target: T1, Protein cereblon/Cyclin-dependent kinase 2/Cyclin-dependent kinase 9; assay: Protac activity at CRBN/CDK2/CDK9 in AR-negative human PC3 cells assessed as CDK9 degradation at 10^-1 to 10^3 nM after 12 hrs by Western blot analysis; assay type: cell-based; settings: PC-3
[16] = biological target: T1, Protein cereblon/Cyclin-dependent kinase 2/Cyclin-dependent kinase 9; assay: Protac activity at CRBN/CDK2/CDK9 in AR-negative human PC3 cells assessed as CDK2 degradation at 10 to 10^4 nM after 12 hrs by Western blot analysis; assay type: cell-based; settings: PC-3
[17] = biological target: T1, Protein cereblon/Cyclin-dependent kinase 2/Cyclin-dependent kinase 9; assay: Protac activity at CRBN/CDK2/CDK9 in AR-negative human PC3 cells assessed as CDK9 degradation at 10 to 10^4 nM after 12 hrs by Western blot analysis; assay type: cell-based; settings: PC-3

T3 sequence (P50750 whole entry, looked up): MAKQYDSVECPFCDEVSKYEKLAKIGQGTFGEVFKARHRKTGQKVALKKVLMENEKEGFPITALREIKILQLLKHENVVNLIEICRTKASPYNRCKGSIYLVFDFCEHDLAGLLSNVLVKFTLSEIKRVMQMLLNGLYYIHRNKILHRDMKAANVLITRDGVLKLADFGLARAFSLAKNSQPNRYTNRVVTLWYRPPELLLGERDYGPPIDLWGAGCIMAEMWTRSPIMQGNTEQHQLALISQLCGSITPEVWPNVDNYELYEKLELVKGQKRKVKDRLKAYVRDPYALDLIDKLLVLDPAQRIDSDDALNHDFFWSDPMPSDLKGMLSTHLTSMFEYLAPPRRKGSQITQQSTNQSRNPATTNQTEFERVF
T3 sequence (Q96SW2 whole entry, looked up): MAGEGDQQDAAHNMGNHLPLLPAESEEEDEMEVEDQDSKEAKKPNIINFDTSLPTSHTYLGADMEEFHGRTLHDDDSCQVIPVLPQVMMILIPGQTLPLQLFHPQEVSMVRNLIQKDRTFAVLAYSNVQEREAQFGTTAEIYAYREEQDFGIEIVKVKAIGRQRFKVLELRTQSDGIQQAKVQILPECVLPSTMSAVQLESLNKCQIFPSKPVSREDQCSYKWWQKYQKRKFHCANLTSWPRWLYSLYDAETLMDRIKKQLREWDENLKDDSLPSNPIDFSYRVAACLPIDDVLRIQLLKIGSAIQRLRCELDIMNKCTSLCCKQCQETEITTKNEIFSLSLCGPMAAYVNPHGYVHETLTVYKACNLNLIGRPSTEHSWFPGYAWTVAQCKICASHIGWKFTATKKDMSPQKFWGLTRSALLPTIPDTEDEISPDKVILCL
Protein cereblon/Cyclin-dependent kinase 5 (Homo sapiens), sequence (Q00535 whole entry, looked up): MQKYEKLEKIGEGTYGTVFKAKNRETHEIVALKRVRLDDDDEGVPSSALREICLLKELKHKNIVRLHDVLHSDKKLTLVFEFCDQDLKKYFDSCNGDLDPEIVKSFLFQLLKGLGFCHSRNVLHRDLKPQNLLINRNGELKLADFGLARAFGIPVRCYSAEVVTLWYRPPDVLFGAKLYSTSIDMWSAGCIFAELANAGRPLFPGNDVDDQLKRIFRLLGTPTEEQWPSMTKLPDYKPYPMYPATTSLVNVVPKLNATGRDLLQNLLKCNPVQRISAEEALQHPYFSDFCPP
Protein cereblon/Cyclin-dependent kinase 5 (Homo sapiens), sequence (Q96SW2 whole entry, looked up): as the sequence (Q96SW2 whole entry, looked up) above

IC50 (PC-3): 23.3 µM
Compound: O=C(CCC(=O)N1CCC(NC(=O)c2n[nH]cc2NC(=O)c2c(Cl)cccc2Cl)CC1)NCCCCNc1cccc2c1C(=O)N(C1CCC(=O)NC1=O)C2=O (stereo unspecified)

Activity [1]: Active
Activity [2]: Active
Activity [3]: inactive
Activity [4]: inactive
Activity [5]: Active
Activity [6]: Active
Compound: O=C(COc1cccc2c1C(=O)N(C1CCC(=O)NC1=O)C2=O)NCCCCCC(=O)N1CCC(NC(=O)c2n[nH]cc2NC(=O)c2c(Cl)cccc2Cl)CC1 (stereo unspecified)

IC50 (PC-3): 0.54 µM
Activity [7]: Active
Activity [8]: Active
Activity [9]: Active
Activity [6]: Active
Activity [10]: Active
Compound: O=C(COc1cccc2c1C(=O)N(C1CCC(=O)NC1=O)C2=O)NCCCCCC(=O)N1CCN(Cc2ccc(NC(=O)c3n[nH]cc3Nc3ncnc4[nH]ccc34)cc2)CC1 (stereo unspecified)

Activity [11]: Active
IC50 (PC-3): 8.03 µM
Activity [4]: Active
Compound: O=C(CCC(=O)N1CCN(Cc2ccc(NC(=O)c3n[nH]cc3Nc3ncnc4[nH]ccc34)cc2)CC1)NCCNC(=O)COc1cccc2c1C(=O)N(C1CCC(=O)NC1=O)C2=O (stereo unspecified)

IC50 (PC-3): 13.4 µM
Activity [12]: inactive
Activity [13]: inactive
Compound: O=C(CCC(=O)N1CCN(Cc2ccc(NC(=O)c3n[nH]cc3Nc3ncnc4[nH]ccc34)cc2)CC1)NCCCCNC(=O)COc1cccc2c1C(=O)N(C1CCC(=O)NC1=O)C2=O (stereo unspecified)

IC50 (PC-3): 1.31 µM
Compound: O=C(CCC(=O)N1CCC(NC(=O)c2n[nH]cc2NC(=O)c2c(Cl)cccc2Cl)CC1)NCCCCCCNC(=O)COc1cccc2c1C(=O)N(C1CCC(=O)NC1=O)C2=O (stereo unspecified)

IC50 (PC-3): 2.02 µM
Compound: O=C(CCC(=O)N1CCC(NC(=O)c2n[nH]cc2NC(=O)c2c(Cl)cccc2Cl)CC1)NCCCOCCOCCOCCCNC(=O)COc1cccc2c1C(=O)N(C1CCC(=O)NC1=O)C2=O (stereo unspecified)

Activity [14]: Active
Activity [15]: Active
Compound: O=C(CCC(=O)N1CCN(Cc2ccc(NC(=O)c3n[nH]cc3Nc3ncnc4[nH]ccc34)cc2)CC1)NCCNc1ccc2c(c1)C(=O)N(C1CCC(=O)NC1=O)C2=O (stereo unspecified)

Activity [16]: inactive
Activity [17]: inactive
Compound: CN1C(=O)CCC(N2C(=O)c3cccc(NCCNC(=O)CCC(=O)N4CCN(Cc5ccc(NC(=O)c6n[nH]cc6Nc6ncnc7[nH]ccc67)cc5)CC4)c3C2=O)C1=O (stereo unspecified)

Activity [11]: Active
IC50 (PC-3): 3.6 µM
Activity [7]: Active
Activity [9]: Active
Activity [4]: Active
Compound: O=C(CCC(=O)N1CCN(Cc2ccc(NC(=O)c3n[nH]cc3Nc3ncnc4[nH]ccc34)cc2)CC1)NCCCCCCNc1cccc2c1C(=O)N(C1CCC(=O)NC1=O)C2=O (stereo unspecified)

IC50 (PC-3): 14.6 µM
Compound: O=C(CCC(=O)N1CCC(NC(=O)c2n[nH]cc2NC(=O)c2c(Cl)cccc2Cl)CC1)NCCCCCCNc1cccc2c1C(=O)N(C1CCC(=O)NC1=O)C2=O (stereo unspecified)

Reference: ChEMBL document CHEMBL4602651, “Development of selective mono or dual PROTAC degrader probe of CDK isoforms” (Eur J Med Chem, 2020)
